# From PubChem BioAssay
# Activity calls are given as the source filed them. Cut-off read from the data, not from the text of the source, unless noted: active = inhibition above about 30%; inactive = the rest.
# Assays:
# [1] = Her2 expression decrease, cell viability multiplex – SKBR3 breast tumor cells, AlphaScreen, ATP viability, primary screen (AID 461;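 active = Her2 level under about 52% in both replicate screens, with viability over 70% of control, limit read from the data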;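 for Her2 level: lower value means less Her2 protein in the cells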;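 for viability: percent of carrier control wells set as 100% viability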); conditions: SKBR3 Her2 protein level, 18-24 h, measured here: SKBR3 viability, ATP luminescence, at 10 µM
# [2] = biological target: Receptor tyrosine-protein kinase erbB-2 (Homo sapiens) (UniProt P04626); test: as above; conditions: 18-24 h, at 10 µM, stronger effect = lower value
# Chain of Receptor tyrosine-protein kinase erbB-2 (Homo sapiens) (P04626 whole entry, looked up): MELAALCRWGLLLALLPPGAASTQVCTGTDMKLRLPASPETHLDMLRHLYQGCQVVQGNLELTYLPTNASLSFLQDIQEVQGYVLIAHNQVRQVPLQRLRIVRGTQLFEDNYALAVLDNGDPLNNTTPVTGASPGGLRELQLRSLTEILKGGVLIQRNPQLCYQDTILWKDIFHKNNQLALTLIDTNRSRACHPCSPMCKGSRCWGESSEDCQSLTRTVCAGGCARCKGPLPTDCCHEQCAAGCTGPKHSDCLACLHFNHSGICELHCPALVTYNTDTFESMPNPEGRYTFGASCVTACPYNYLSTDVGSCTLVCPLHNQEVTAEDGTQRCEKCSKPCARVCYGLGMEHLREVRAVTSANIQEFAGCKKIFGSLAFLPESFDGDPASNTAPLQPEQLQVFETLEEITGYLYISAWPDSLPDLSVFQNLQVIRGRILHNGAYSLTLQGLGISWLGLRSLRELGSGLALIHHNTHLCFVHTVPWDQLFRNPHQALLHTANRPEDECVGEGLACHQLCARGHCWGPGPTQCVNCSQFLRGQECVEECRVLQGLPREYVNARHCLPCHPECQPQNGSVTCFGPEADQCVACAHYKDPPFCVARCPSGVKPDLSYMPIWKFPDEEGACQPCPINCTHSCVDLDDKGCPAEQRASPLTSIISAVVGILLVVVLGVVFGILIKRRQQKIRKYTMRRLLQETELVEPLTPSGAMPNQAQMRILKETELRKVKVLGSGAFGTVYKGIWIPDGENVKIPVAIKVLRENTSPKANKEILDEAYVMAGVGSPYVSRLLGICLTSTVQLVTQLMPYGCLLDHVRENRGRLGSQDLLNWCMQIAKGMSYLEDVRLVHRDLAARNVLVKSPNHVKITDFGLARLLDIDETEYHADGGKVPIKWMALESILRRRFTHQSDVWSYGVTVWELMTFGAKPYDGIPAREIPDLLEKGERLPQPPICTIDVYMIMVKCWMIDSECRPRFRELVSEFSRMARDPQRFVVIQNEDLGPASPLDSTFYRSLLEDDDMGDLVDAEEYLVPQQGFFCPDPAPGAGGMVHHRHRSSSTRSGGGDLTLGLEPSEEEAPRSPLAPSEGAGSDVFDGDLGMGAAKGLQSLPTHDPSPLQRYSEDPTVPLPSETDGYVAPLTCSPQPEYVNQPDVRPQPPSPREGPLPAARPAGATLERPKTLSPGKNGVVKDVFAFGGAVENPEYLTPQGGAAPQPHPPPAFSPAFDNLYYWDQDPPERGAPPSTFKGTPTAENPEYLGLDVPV
# [3] = reduced viability of SK-BR-3 breast cancer cells – cell-based, 24 h, human, pilot screen (AID 572;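 active = viability at or below 10% of carrier control in both of two separate runs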;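 note: compound exposure lasted between 18 and 24 h rather than exactly 24 h; 100% = carrier-treated control wells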); conditions: SK-BR-3 viability, CellTiter-Glo luminescence, at 10 µM, stronger effect = lower value
# [4] = HUVEC growth inhibition – cell-based, human, primary screen (AID 575;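 active = viability at or below 30% in both replicate assays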;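 note: 100% = median of untreated cell wells with 0.1% DMSO on each plate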); conditions: HUVEC proliferation, CellTiter-Glo luminescence, 72 h; at 10 µM; stronger effect = lower value
# Procedure, shortened: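 material = primary HUVEC, no more than 12 passages | input = 1250 cells per well | controls = vehicle and MePR control wells | measured by = CTG luminescence | times = 72 h compound incubation | format = collagen-coated 384-well format | read-out = % viability vs DMSO wells | doses = single 10 µM dose, 0.1% DMSO, from 5x medium stock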
# [5] = H69AR cell proliferation blockers – human, duplicate replicates, primary screen (AID 580;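 active = viability at or under a set limit in both replicates, limit being median viability minus 3 SD, cut at about 48% in these data, passing the limit was not always enough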;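 note: 100% = mean luminescence of untreated wells and 0% = no signal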); conditions: H69AR lung tumor cells viability, ATP luminescence, 72 h; at 10 µM; stronger effect = lower value
# [6] = MRP1 drug-resistance reversers in H69AR cells – cell-based, doxorubicin co-treatment, pilot screen (AID 601;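 active = viability loss from added drug above about 55%, and viability with drug at most 40%, in both replicates, limit read from the data, passing the limit was not always enough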); conditions: CellTiter-Glo, 72 h, at 10 µM; for differential viability (reversal): stronger effect = higher value
# [7] = yeast transport mutant growth inhibition pilot in 384-well plates, post-Golgi transport modulator project (AID 636; in the data active = inhibition above about 31%); conditions: absorbance 615 nm, about 18 h, stronger effect = higher value
# [8] = growth suppression of yeast trafficking mutant, preliminary HTS, modulators of trafficking downstream of Golgi apparatus project, 1536-format plate, OD 615 nm (AID 637); conditions: yeast transport mutant growth, absorbance 615 nm, 18 h; stronger effect = higher value
# [9] = H69AR cells + 2 uM doxorubicin, measured here: viability with 2 uM doxorubicin, stronger effect = lower value
# [10] = H69AR cells, compound alone cytotoxicity
SMILES,viability [1],Her2 level [2],viability [3],viability [4],viability [5],differential viability (reversal) ([6]; H69AR cells + 2 uM doxorubicin),"viability [6, 9]","viability [6, 10]",inhibition [7],inhibition [8]
CCC1CCCCN1C(=O)Cn1c(C(=O)OC)cc2sc(Cl)cc21 (stereo not given),76.5%,103% (inactive),76.5% (inactive),89.2% (inactive),71.4% (inactive),-17% (inactive),88.4%,71.4%,-0.64% (inactive),-0.67% (inactive)
O=C(c1ccccc1-c1ccccc1)N1CCN(c2ccccn2)CC1,69.5%,93% (inactive),69.5% (inactive),58.8% (inactive),16% (active),-57.7% (inactive),73.7%,16%,-6.76% (inactive),-4.75% (inactive)
CCSc1cc(C2C(C(=O)OC)=C(C)NC3=C2C(=O)CCC3)c(C)o1 (stereo not given),79%,90% (inactive),79% (inactive),109% (inactive),84.5% (inactive),5.68% (inactive),78.8%,84.5%,-6.8% (inactive),3.93% (inactive)
CCN(CC)c1ccc(NC(=O)c2cncc(Br)c2)cc1,97.5%,91% (inactive),97.5% (inactive),76.2% (inactive),79.9% (inactive),-25.4% (inactive),105%,79.9%,-4.47% (inactive),3.77% (inactive)
COc1ccccc1N1CCN(C(=O)C(Cc2ccccc2)NC(=O)C2CCCCC2)CC1 (stereo not given),73.5%,85.5% (inactive),73.5% (inactive),74.8% (inactive),90.6% (inactive),3.88% (inactive),86.7%,90.6%,-5.84% (inactive),-2.62% (inactive)
Cc1cc(C)n(-c2nnc(C)n2/N=C/c2ccco2)n1,108%,91% (inactive),108% (inactive),93.1% (inactive),96.1% (inactive),5.14% (inactive),91%,96.1%,-6.27% (inactive),-2.3% (inactive)
CC(C)[C@H](NC(=O)OC(C)(C)C)c1nnc(SCC(=O)Nc2ccc(Br)cc2)o1,96.5%,108% (inactive),96.5% (inactive),87.5% (inactive),93.9% (inactive),5.79% (inactive),88.1%,93.9%,-1.17% (inactive),-14% (inactive)
COc1ccc(C2CC(=O)C3=C(C2)Nc2ccccc2N(C(=O)C2CC2)C3c2cccnc2)cc1OC (stereo not given),99.5%,96.5% (inactive),99.5% (inactive),89% (inactive),97.9% (inactive),1.81% (inactive),96.1%,97.9%,-0.79% (inactive),-1.67% (inactive)
Cc1cc(C(F)F)n2ncc(C(=O)NC3CCCCCC3)c2n1,89.5%,86% (inactive),89.5% (inactive),78.1% (inactive),89.9% (inactive),-0.225% (inactive),90.2%,89.9%,-4.74% (inactive),8.69% (inactive)
O=C(COC(=O)c1cc(-c2ccco2)nc2ccccc12)NCc1ccc2c(c1)OCO2,97%,93% (inactive),97% (inactive),72.2% (inactive),96.8% (inactive),11.3% (inactive),85.5%,96.8%,-5.75% (inactive),-10.3% (inactive)
Cc1onc(-c2ccccc2)c1C(=O)Nc1ccc(S(=O)(=O)N2CCCCC2)cc1,95.5%,94.5% (inactive),95.5% (inactive),58.4% (inactive),88.9% (inactive),-3.39% (inactive),92.3%,88.9%,-0.77% (inactive),1% (inactive)
CN(C=O)CP(=O)(O)CCN1CCCC1=O,126%,121% (inactive),126% (inactive),104% (inactive),99.4% (inactive),7.19% (inactive),92.2%,99.4%,-4.47% (inactive),0.66% (inactive)
COc1ccc(N2C(N)=C(C#N)C(c3cccnc3)C3=C2CC(C)(C)CC3=O)cc1 (stereo not given),106%,90% (inactive),106% (inactive),79.5% (inactive),20.6% (active),-3% (inactive),23.6%,20.6%,-8.9% (inactive),0.32% (inactive)
CCc1cc(=O)oc2c(CN3CCN(C)CC3)c(O)c(Cl)cc12,107%,93.5% (inactive),107% (inactive),92.6% (inactive),98.4% (inactive),6.53% (inactive),91.8%,98.4%,-2.5% (inactive),-3.61% (inactive)
CC(=O)Nc1sc2c(c1CN1CCN(c3ccccn3)CC1)CCCC2,66%,85.5% (inactive),66% (inactive),96% (inactive),95.4% (inactive),12% (inactive),83.3%,95.4%,-2.53% (inactive),-10.5% (inactive)
Cc1cc(=O)n(CC(C)C)c(O)c1C#N,106%,98% (inactive),106% (inactive),99.4% (inactive),104% (inactive),0.33% (inactive),104%,104%,0.53% (inactive),5.08% (inactive)
CCCCn1c(CN2CCN(c3cccc(Cl)c3)CC2)nc2c1c(=O)n(C)c(=O)n2C,111%,75% (inactive),111% (inactive),66.9% (inactive),74.7% (inactive),50.2% (inactive),24.5%,74.7%,-4.74% (inactive),6.07% (inactive)
CC(C)CCn1c(=O)c2ccccc2n2c(CN(C)Cc3ccccc3)nnc12,83.5%,100% (inactive),83.5% (inactive),70.3% (inactive),84.4% (inactive),72.3% (active),12.1%,84.4%,-6.08% (inactive),11.3% (inactive)
CC(=O)c1cc(Cl)ccc1OC(=O)c1ccco1,106%,92.5% (inactive),106% (inactive),95.3% (inactive),89.2% (inactive),-3.25% (inactive),92.5%,89.2%,-0.65% (inactive),-4.43% (inactive)
CC(=O)Nc1ccc(Oc2ccc3nc(C)[nH]c3c2)cc1,97.5%,93.5% (inactive),97.5% (inactive),113% (inactive),95.4% (inactive),-9.67% (inactive),105%,95.4%,-6.58% (inactive),-10.3% (inactive)
Cc1ccccc1-c1nc(CN2CCC(C(=O)NCc3cccnc3)CC2)c(C)o1,88.5%,82.5% (inactive),88.5% (inactive),85.7% (inactive),87.1% (inactive),0.825% (inactive),86.3%,87.1%,-1.71% (inactive),0% (inactive)
Cc1csc2nc3ccccc3c(=O)n12,100%,91% (inactive),100% (inactive),103% (inactive),94.7% (inactive),1.49% (inactive),93.2%,94.7%,-1.84% (inactive),1.31% (inactive)
CCOC(=O)Nc1ccc(OC)cc1S(=O)(=O)N1CCCCC1,88.5%,93% (inactive),88.5% (inactive),112% (inactive),99% (inactive),17.7% (inactive),81.3%,99%,-1.84% (inactive),-1.8% (inactive)
CCSC1=NCN(CCCC(=O)O)CN1,118%,100% (inactive),118% (inactive),96.3% (inactive),99.9% (inactive),-1.83% (inactive),102%,99.9%,0.13% (inactive),-0.16% (inactive)
O=C(O)COc1ccc(Oc2ccccc2)cc1,102%,106% (inactive),102% (inactive),96.1% (inactive),109% (inactive),13.3% (inactive),96%,109%,0.26% (inactive),-3.55% (inactive)
COCCn1c(SCc2csc(-c3ccccc3)n2)nc2ccccc21,94%,98.5% (inactive),94% (inactive),71.5% (inactive),88.5% (inactive),-2.99% (inactive),91.5%,88.5%,1.3% (inactive),-8.03% (inactive)
Cc1c(C(=O)O)sc2ncn(C)c(=O)c12,106%,78% (inactive),106% (inactive),100% (inactive),103% (inactive),11.7% (inactive),91.7%,103%,-7.76% (inactive),-4% (inactive)
COc1ccc(C2CC(c3ccc(Cl)cc3)Nc3nc(NC(=O)c4ccco4)nn32)cc1 (stereo not given),90.5%,78% (inactive),90.5% (inactive),66.3% (inactive),81.2% (inactive),-9.39% (inactive),90.6%,81.2%,-5.07% (inactive),2.46% (inactive)
CCCCOn1c(C)c(C(=O)OCC)c2c3nonc3ccc21,98.5%,114% (inactive),98.5% (inactive),63.5% (inactive),83.5% (inactive),15% (inactive),68.6%,83.5%,4.4% (inactive),27.6% (inactive)
